48 sequences from the EternaBench riboswitch data can be followed below.

This series concerns MS2 coat protein. Nature of the series: apparent Kd, MS2 coat protein; higher = weaker binding; RNA-MaP array; FMN 200 µM where present. The procedure, abridged:
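Binding was read on Illumina sequencing-chip clusters where stalled E. coli RNA polymerase had transcribed each design. A titration of SNAP-549-labelled MS2 coat protein began at 0.7 or 1.5 nM and doubled to 3 µM, once without ligand and once with constant ligand, in 100 mM Tris-HCl pH 7.5, 80 mM KCl, 4 mM MgCl2, BSA, DTT, yeast tRNA and Tween-20. The apparent Kd is the median of filtered per-cluster binding-curve fits, based on green signal normalised to red-channel RNA signal and control-cluster median Fmax.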

Setting [1] is: designed as: OFF switch for flavin mononucleotide, no ligand.
The mark [2] stands for this setting: ligand present: flavin mononucleotide, designed as: OFF switch for flavin mononucleotide.
Setting [3] is: designed as: ON switch for flavin mononucleotide, no ligand.
[4] abbreviates: ligand present: flavin mononucleotide, designed as: ON switch for flavin mononucleotide.

As for “AUUUGACACGUAGGAUAUCGCUCUAAUUUAACACGAGAAGGACGUACAUGAGGAUCACCCAUGUUAAAUGGUGUAGUUUAUUUG”, the apparent Kd (in general, the concentration giving half-maximal binding under the conditions of the assay) under setting [1] came out at 82.1 nM and the “apparent Kd” value under setting [2] was 164 nM.
The matching figures for “UUAAUUAAUUAAUUGCAGUUUACAUGAGGAUCACCCAUGUAUAAGGAUAUGCAGUGGAAUACACUGCAGAAGGUAUACAUCUGC”: 19.5 nM and 35.2 nM.
On the same counts, the results for “AAUAACAGAGGAUAUACUGUUUUAUGUGUUUGUUAUUUUAAACAUGAGGAUCACCCAUGUAGAAGGCUGAAUGA” are 21.5 nM and 24.5 nM.
As to “UAGUGCGUUAGAGGAUAUUCAAGGUGAAAAAAAAAUACAUGAGGAUCACCCAUGUAAAAACAUGAGGAGAAGGCUGAUGUGCUA”, the “apparent Kd” value under setting [3] came to 38.6 nM and the “apparent Kd” value under setting [4] came to 27.6 nM.
On to “GAUUGACAUGAGGAUCACCCAUGUGAGGAUAUCGGCCGGACCUUGUUAGCUUCCACCGCGAGAAGGCACAUAGG”, for which the “apparent Kd” value was determined as 30.9 nM under setting [1] and 41.6 nM under setting [2].
Regarding “UGUAAGAUGCAGAAGGUGUUAGCUAGAGCUACGACAUGAGGAUCACCCAUGUACUAGAAACAGUACAAGGAUAUGCAUCUUACA”, the “apparent Kd” value was found to be 18.3 nM under setting [3] and 6.12 nM under setting [4].
Take “CUGGUUGUCGAGGAUAUGCACCAGCUCGCUGACGCAGAAGGCGACACAUGAGGAUCACCCAUGUCGGUUCGCGU”: the “apparent Kd” value runs as follows: under setting [1], 21.9 nM; under setting [2], 32.9 nM.
Take “CGUCUGGAUCAAGGAUAUGUCAAGACGCUCCGCGUACACAUGAGGAUCACCCAUGUCAACAAAUGACAGAAGGUGAUAAUGGCC”: the “apparent Kd” value was 80.3 nM under setting [3] and 444 nM under setting [4].
Take “GGGACCGUACUCCUGUUGUACUCUGAGGAUAUCCGUUACGGACAUGAGGAUCACCCAUGUACGGCGGAGAAGGCAGAUCUCAUA”: the “apparent Kd” value runs as follows: under setting [3], 6.44 nM; under setting [4], 5.26 nM.
The matching figures for “CUACAUGAGGAUCACCCAUGUGCACACCGGAUCGGUAUGCGCAGAAGGGCCAUGGAGAAAGCCAGGCAGGAUAUGCAAAGGGCU”: 258 nM and 176 nM.
As to “UCAUAUAUACAAGGAUAUCAAUGAUUUGUAGAUCCUACAUGAGGAUCACCCAUGUUUUUAUAUUUUGAGAAGGUGUAGUGUCUU”, the “apparent Kd” value came out at 178 nM under setting [3] and 352 nM under setting [4].
For “AGUAAGAUGCAGAAGGUGUCAGCGAGAGCUGCGACAUGAGGAUCACCCAUGUACCAGUGAGGGUACAAGGAUAUGCAUCUUACA”, the “apparent Kd” value amounted to 243 nM under setting [3] and 19.3 nM under setting [4].
As to “GUUUUGGUAGGAUAUACAUGAGGAUCACCCAUGUCCCACCCGUUACCUAUGACCAUAUGUAGAAGGACCAUUUG”, the “apparent Kd” value under setting [1] came to 22.2 nM and the “apparent Kd” value under setting [2] is 28.2 nM.
“UACAUGAGGAUCACCCAUGUUUUGUCGUGUAUGGUAUUUAUCUAGGAUAUCAAUUUAGUUAAUUAUGAGAAGGAGAAUAUUAAU”: the “apparent Kd” value runs as follows: under setting [1], 39.1 nM; under setting [2], 39 nM.
As for “UAUAAUCGAGGAUAUACAUGAGGAUCACCCAUGUGUUGCCGCGUGACAUGAUCGUCAGGUAGAAGGCGAUUAUA”, the “apparent Kd” value runs as follows: under setting [1], 189 nM; under setting [2], 39.7 nM.
In the case of “ACAUACAUUCGAGGAUAUCGGUGAUUAAUUUUACGAGAAGGCGAUUUAAGAUAUAAUAUUUUAGACAUGAGGAUCACCCAUGUA”, the “apparent Kd” value runs as follows: under setting [3], 25.3 nM; under setting [4], 23.1 nM.
For the sequence “AUAAAUCAUGUAGGAUAUGCGUGGCGAAGCUAUGCAGAAGGACAUGAGGAUCACCCAUGUCUUUCUGUCUGCGUACAGACAGGA”, the “apparent Kd” value was determined as 23.9 nM under setting [1] and 115 nM under setting [2].
On the same counts, the results for “CAGCGAAAGCUGAAUGUCGGAGCAGAGGAUAUUACAUGAGGAUCACCCAUGUAUGAACCAAAAUGUAAGAAGGCUGCUCCGACA” are 844 nM and 20.4 nM.
As to “AUUAUUUAUAGUUAUUGGUAUUUUACAGAAGGUGAAAGUGUCACAUGAGGAUCACCCAUGUUCUUCAAGGAUAUGUUGUUAUAC”, the “apparent Kd” value under setting [3] is 64.2 nM and the “apparent Kd” value under setting [4] turned out to be 11.6 nM.
With “UGGGUAAAUGUAGGAUAUCUAUAUUAAUAAUAUGGAGAAGGACAUGAGGAUCACCCAUGUACAGGGAAUUACCCAUUUCCUCUC”, the “apparent Kd” value is, setting by setting: under setting [1], 275 nM; under setting [2], 556 nM.
In the case of “GUAGCUAUCGGAGGAUAUUCAUGAUACAUGAGGAUCACCCAUGUUAAAAUGGGAGAAGGCCGAUAGCUACAAGAGCGAAAGCUC”, the “apparent Kd” value by setting is: under setting [3], 41.1 nM; under setting [4], 8.01 nM.
Consider “UGUUGUAUUACAGGAUAUCUAUUAUUAUUAUUUAGAGAAGGGUAUUCACAUGAGGAUCACCCAUGUAUAUACGAGGAAGUUGUG”, for which the “apparent Kd” value under setting [3] amounted to 43.7 nM and the “apparent Kd” value under setting [4] turned out to be 45.5 nM.
The matching figures for “UGUUCAUCAUCAGGAUAUUAACGUGGGCUACUUUAAGAAGGGAUAGUGGGAGAGGAUGUGAAACAUGAGGAUCACCCAUGUUGU”: 13.4 nM and 10.3 nM.
“AUAUUGUGAGGAUAUGAACUUAGUAUCGAAAGAUACUAACUUCAGAAGGCACAUGAGGAUCACCCAUGUUUCUC”: the “apparent Kd” value reads like this: under setting [1], 72.3 nM; under setting [2], 689 nM.
The matching figures for “AACAGUAUAGGAUAUACAUGAGGAUCACCCAUGUGAGAAUUACGUGGCGUACCACGAAGUAGAAGGAUACUGGA”: 38.6 nM and 168 nM.
Regarding “GUCAUGUAAGGAUAUCUUACAUGUGACUUCGGUCACUGUCGAGAGAAGGUACAUGAGGAUCACCCAUGUUCGAC”, the “apparent Kd” value was 17.3 nM under setting [1] and 24 nM under setting [2].
Take “AUUGUAUGGGAAGGAUAUAGAAUAUUAUUUUAACAUGAGGAUCACCCAUGUAACCUUAUGUGUAGCUAGAAGGUCCGUUUGUUA”: the “apparent Kd” value came to 308 nM under setting [1] and 409 nM under setting [2].
On the same counts, the results for “ACGGCAAUCGCAGGAUAUGGUUACAUGAGGAUCACCCAUGUCUAGGGUCUAAUUAGGUAUAACUACCAGAAGGGCGAAGGCCUA” are 53.5 nM and 66 nM.
As to “UAACAAAUUGUCAGGAUAUCAUUCCCGGCCCAGAGUGAGAAGGGACAUGAGGAUCACCCAUGUAUGAUUCUCAC”, the “apparent Kd” value amounted to 16.1 nM under setting [1] and 15.3 nM under setting [2].
On the same counts, the results for “UGCUAGUCAGGAUAUACGAACAUGUCAAAAGACGUGAAGGGACAUGAGGAUCACCCAUGUAGAAGGGACUAGCC” are 33.2 nM and 162 nM.
Take “GGUCCAUUAUGAGGAUAUGGCACCUUAUUGGUGCCAGAAGGCAUAUGUCUUCACAUGAGGAUCACCCAUGUAAUAAAUUGGACC”: the “apparent Kd” value reads like this: under setting [3], 17.4 nM; under setting [4], 19.5 nM.
Regarding “GGUUGACAUAGUCAUCCUUAACGAACAUGAGGAUCACCCAUGUAGGAUAUGCUACUCAAAGAGUAGCAGAAGGGCGUGUGUCUU”, the “apparent Kd” value by setting is: under setting [1], 28.3 nM; under setting [2], 36.1 nM.
“AGCGGCGCAGACCACCGCAAAACCAGAAGGACAUGAGGAUCACCCAUGUAACAAAACAGGGCGAUGUAGGAUAUGGCAAACCCA”: the “apparent Kd” value was 16.3 nM under setting [1] and 18.8 nM under setting [2].
The matching figures for “GAAGUUCUCCAGAAGGCACAUGAGGAUCACCCAUGUAAAAGAGCCUUAAUGUGAGGAUAUGGAAGCUGCUUCAUAGAUGACAUA”: 6.61 nM and 26.5 nM.
Consider “UUGGACGUCGUAGGAUAUGUAGGAUAUUCCUACAUGAGGAUCACCCAUGUUGACAUGGAAGAAGGACAGAAGGACGACGUCCAU”, for which the “apparent Kd” value is, setting by setting: under setting [3], 173 nM; under setting [4], 4.59 nM.
Consider “AAUGGCGUGAUAAUGCUAAUUAAAACAUGAGGAUCACCCAUGUAGGAUAUCCUACCGAAAUGGUAGGAGAAGGACAAGCAAUGA”, for which the “apparent Kd” value reads like this: under setting [1], 44.1 nM; under setting [2], 46.6 nM.
On the same counts, the results for “UUAUUAUAUGUAGGAUAUGCAUAUUGUUGUUAUGCAGAAGGACAUGAGGAUCACCCAUGUGUAUUAUUGUUAUAUAUUAUAUAU” are 21.5 nM and 31.2 nM.
As to “GGGUACAUCGGAGGAUAUCAUGUAAAUACAUGAGGAUCACCCAUGUCGAUGGAGACAUCGGAGAUUGAGAAGGCAGAUGUACCG”, the “apparent Kd” value was 333 nM under setting [3] and 18.1 nM under setting [4].
“CGAAACUACGAGAAGGACAUGUGGUCCUUCAGUUACAUGAGGAUCACCCAUGUAGGAUAUCGUAGUUUCAGGAUCGUGAGAUCC”: the “apparent Kd” value is 58.6 nM under setting [1] and 16.6 nM under setting [2].
With “ACAUUGCUAGGAUAUCGCGGUAAGGACAUGAGGAUCACCCAUGUGGUGCCGUGGGAGGCCCGAGAAGGAGCGACCU”, the “apparent Kd” value runs as follows: under setting [1], 23.1 nM; under setting [2], 25.9 nM.
As for “GUGCUACAGCGGCGCACGAGACAUGAGGAUCACCCAUGUGACAGAAGGGACUUGUUAAAGGUAGGUCAGGAUAUGUCUUAAAAG”, the “apparent Kd” value came to 291 nM under setting [3] and 81.4 nM under setting [4].
As for “AGUCAGAGCAGAGGAUAUAUACAUGAGGAUCACCCAUGUGACUGACUACGCUAGAAAUAGCGUGUAUAGAAGGCUGCUCUGACA”, the “apparent Kd” value under setting [1] was 40.2 nM and the “apparent Kd” value under setting [2] was 96.4 nM.
“GGGUCACAUGAGGAUCACCCAUGUGAGGAUAUGAUACUAUGUACUUCGGUACAUAGUAUCAGAAGGCACAUCCC”: the “apparent Kd” value under setting [1] came to 19.2 nM and the “apparent Kd” value under setting [2] was 35.7 nM.
On the same counts, the results for “CUCUUGUUAGGAUAUCAAACCGGCAGCGGAGCCGCCGGAAGUGAGAAGGGACAUGAGGAUCACCCAUGUAAGAA” are 81.6 nM and 256 nM.
On the same counts, the results for “GAGCGAAAGCUCAAUGUCGAUAGCAGAAGGACAUGAAAACGUGAAAACACAUGAGGAUCACCCAUGUAGGAUAUGCUAUCGACU” are 57.1 nM and 745 nM.
The matching figures for “GAAUAAUUGAUCCAAUAUAACAACAUGAGGAUCACCCAUGUGCAGGAUAUCGUGUGUGUUAUAUACGAGAAGGGCAAGAACUGU”: 729 nM and 594 nM.
As to “AACAUGGUGCAGGAUAUCCAACAUAUCGCGAGAGGAGAAGGGUACACAUGAGGAUCACCCAUGUGUGGUCUGUU”, the “apparent Kd” value worked out at 29.3 nM under setting [1] and 223 nM under setting [2].
Regarding “GUGGCACAUGAGGAUCACCCAUGUCAGGAUAUCGCGUGUUUUUUUUCGGCCGCGCGCGCGAGAAGGGACGUCUU”, the “apparent Kd” value reads like this: under setting [1], 27.1 nM; under setting [2], 29.8 nM.
